Experiment: Toxicity liver stage against HepG2, at 10uM
Assay type: cell-based
Parameters: test concentration 10 uM, cell line HepG2-A16-CD81EGFP
Settings: human, HepG2-A16-CD81EGFP cells; read-out: INHIBITION
Procedure, shortened: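 Uninfected HepG2-A16-CD81EGFP cells, 3 × 10^3 per well, 1536-well, plated on prespotted compound at 10 μM final, parasite-free screening media added to match infected plates; puromycin 10 μM positive, DMSO 0.5% negative; run in parallel with 48 h PbLuc assay at 37 °C, 5% CO2; viability by CellTiter-Glo luminescence, normalized to controls.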

Compound	cytotoxicity at 10 µM [%]
NC(=O)c1cccc2nc([C@H]3CCN(Cc4ccccc4F)C3)[nH]c12	20.8
COCCC(=O)N1C[C@H]2CN(Cc3cccc(C)c3)C(=O)[C@H]2C1	2.05
Cc1cccc(CN2C[C@@H]3CN(C(=O)C4CC=CC4)C[C@@H]3C2=O)n1	2
CN1CCN(C(=O)N2CCCC2)Cc2cccnc21	-3.66
O=C(CCn1ccc2ccc(Br)cc21)NCc1ccc(C(=O)O)cc1	13.4
CC(C)CCn1[nH]c(CNc2ccc(F)cc2)nc1=O	11.3
CCCOc1ccc(C2SCC(=O)Nc3c2c(=O)[nH]n3C(C)C)cc1 (configuration not stated)	5.95
O=c1c2cc3c(cc2nnn1Cc1ccccc1)OCCO3	7.38
Cc1nn(C)cc1-c1cc(-c2cn(C)nc2C)n(CC(=O)NC2CC2)n1	4.46
COCCNC(=O)C(C)n1cc(Br)cn1 (configuration not stated)	-15
CCN1CCCc2cc(CN3CCc4nc(C)[nH]c(=O)c4C3)ccc21	0.13
CC(C)n1nccc1C(=O)N1CCC(c2nnsc2S(C)(=O)=O)CC1	-0.88
O=S1(=O)CCN(CCCc2ccc(Cl)cc2)CC1	1.91
O=C(NCCc1cc(F)ccc1F)NCC(O)C1CC1 (configuration not stated)	-2.99
O=C1NCC(C(=O)NCc2ccccc2CN2CCOCC2)N1 (configuration not stated)	3.64
COCCC(C)NCc1ccccc1-n1ccnc1 (configuration not stated)	1.91
COCC(=O)N1CCN(c2ncnc3cccc(F)c23)CC1	6.37
CCc1cc(NCCCNS(C)(=O)=O)nc(-c2ccncc2)n1	3.62
COc1ccc2c(c1)NC(=O)C2OC(=O)CCc1ccc(F)cc1 (configuration not stated)	-4.71
Cn1cc(CCC(=O)NS(=O)(=O)N2CCCc3ccccc32)cn1	14.6
CN(c1ccc(F)cc1)S(=O)(=O)c1cc2c(c(C(=O)O)c1)OCCO2	-5.79

Compound	cytotoxicity at 10 µM [%]
O=C(NCCCN1CCN(c2ncccn2)CC1)Nc1ccccn1	-7.48
Cc1ccccc1CN1CCCN(CCN2CCOC2=O)CC1	-7.53
c1cc(CCN2CCC(NCc3ccsc3)CC2)ccn1	-11
COCc1nc2cc(NCc3csc(C)n3)ccc2o1	0.873
CCn1cc(CNCC(c2ccc(C)s2)N2CCOCC2)cn1 (configuration not stated)	-8.65
COc1cccc2c1OCC(NC(=O)NCCC(N)=O)C2 (configuration not stated)	-1.38
COc1ccc(-c2cnc(CN3CCCC3CO)o2)cc1 (configuration not stated)	9.38
Cc1nc(C)n(C2CCCN(C(=O)CCn3cncn3)C2)n1 (configuration not stated)	-4.24
Cn1cc(NC(=O)c2cccc(C(F)(F)F)c2)c(=O)n(C)c1=O	0.49
Cc1cc(N2CCOCC2)ccc1NC(C)c1nc(C(C)(C)C)no1 (configuration not stated)	-12.7
CCc1nnc2n1CC(CNCc1nnc(C(C)(C)C)o1)CC2 (configuration not stated)	3.18
CC1COCCN1Cc1nc(C(C)(C)C)no1 (configuration not stated)	4.87
CN(Cc1cnn(C)c1)C(=O)c1cc2ccccc2c(=O)[nH]1	-5.64
NC(=O)CN1CCC(Nc2ccnc3ccc(Cl)cc23)CC1	31.8
O=C(CCC(=O)c1ccccc1)NC1(C(=O)NCC2CC2)CCCC1	2.26
CC(C)(C)C(=O)NCC(=O)NCCc1nc(C(F)(F)F)cs1	6.16
O=C(NCc1cc[nH]n1)NCC(c1ccco1)N1CCCC1 (configuration not stated)	13.6
Cc1ccc(CNC2CCN(CCc3ccncc3)CC2)cc1C	-8.92
COCc1noc(C2(c3ccc(F)cc3)CCOCC2)n1	-25.3
CCc1nc(COc2ccc(OCc3cnn(C)c3)cc2)no1	-14.9
Cc1ccc(C(=O)N2CCSCC2)cc1NC(=O)Cn1cncn1	-11.1

Compound	cytotoxicity at 10 µM [%]
Cc1cnn(CC(C)NCc2nc(-c3cccnc3)no2)c1 (configuration not stated)	-8.86
COCC1CC2(CCN(Cc3nc(C)cs3)CC2)CO1 (configuration not stated)	-111
COCCCNc1nccc(-c2c[nH][nH]c2=O)n1	7.46
Cc1cccnc1NCCNC(=O)c1cnc(-c2cccs2)nc1O	4.62
CCOCCC(=O)N1CCCN(c2ccccc2C)CC1	-7.68
CN1CCC(N(C)C[C@H]2CC[C@@H](Cc3ccc4c(cnn4C)c3)O2)CC1	5.03
Cc1cc(C(=O)N2CC(O)CO2)c2ccc(C)c(C)c2n1 (configuration not stated)	11.3
COCCN1CCCC(O)(CN2CCN(c3ccncc3C)CC2)C1=O (configuration not stated)	-6.45
COCCN(C)[C@@H]1c2ccccc2C2(CCNCC2)[C@H]1O	-4.61
N#Cc1cccc(NC2CC(=O)N(CCCc3ccccc3)C2)n1 (configuration not stated)	5.82
CN1CCCN(C(=O)c2cccc(S(=O)(=O)NCC3(C)COC3)c2)CC1	-6.63
Nc1cc(-c2cc(C(=O)O)ccc2Cl)c2cc[nH]c2n1	1.94
O=C(NCCc1nc(-c2ccccn2)no1)c1ccc(C2CCCO2)s1 (configuration not stated)	5.65
COc1ccc(F)c(-c2cc(C(=O)NC3CC3)ccn2)c1	-1.36
CCNc1ncc(CN2CCOC(Cc3cccc(OC)c3)C2)cn1 (configuration not stated)	0.583
CCCOc1ccccc1NCC(=O)Nc1ccc(CC)cc1	6.37
CC(=O)N1CCCN(C(C(=O)O)c2ccccc2OC(F)(F)F)CC1 (configuration not stated)	15.5
c1ccc(CCCn2ccnc2-c2cn(C3CCNCC3)nn2)nc1	-1.86
COc1ccc(NC(=O)N2CCC3(CC2)NC(=O)CC3C(=O)O)c(C)c1 (configuration not stated)	-7.34
Fc1cnc(N2CCN(Cc3ccc(-c4cc[nH]n4)o3)CC2)nc1	-6
CC(C)N1CCC[C@H]1C(=O)NCC1CCN(c2cnn(C)c(=O)c2)CC1	4.75

Compound	cytotoxicity at 10 µM [%]
COCCN(C)CCN1CC2(CCN(C3CCOCC3)CC2)OC1=O	4.5
COc1cccc(-n2cc(CN(C)Cc3ccnc(C(C)C)n3)cn2)c1	-1.29
CC(=O)N1CCN(C[C@H]2CC[C@@H](Cc3ccc4c(c3)OCO4)O2)CC1	-7.9
Cc1[nH]ccc1C(=O)N1CCC(c2nnc(Cn3cccn3)n2C)CC1	-11.5
CC(C)CCc1noc(CN2CCCN(C(=O)c3ccco3)CC2)n1	-7.06
O=C(NC1CCCC1)N1CCCC(c2nccn2Cc2ccncc2)C1 (configuration not stated)	-18.3
Cn1cc(C(=O)N2CCC(Cc3nccs3)CC2)cn1	7.63
Cc1nccc(-c2cccc(NCC(=O)N3CCc4sccc4C3)c2)n1	1.06
Cc1cnn(CC2CN(CC(=O)NCCc3cccs3)CCO2)c1 (configuration not stated)	1.88
Cc1cn2c(n1)CCC(NC(=O)c1c[nH]c(C)n1)C2 (configuration not stated)	-0.361
Cc1ccc(NC(=O)N2CCN(Cc3noc(C4CC4)n3)CC2)cc1	4.88
COCc1cccc(C(=O)N2CCCCC2c2nccs2)c1 (configuration not stated)	-2.06
Cc1ccc(OCCC(=O)N2CCN(c3cnccn3)CC2)cc1C	-12.2
CN(C)c1ncc(-c2ccc(F)cc2)c(C2CNCCO2)n1 (configuration not stated)	-5.68
COCCN1CCCC2(CCC(=O)N2Cc2cccnc2)C1 (configuration not stated)	4.32
COCCN1CCC2(CC1)CN(C(=O)Cc1cccnc1)CCO2	-9.43
CC(C)n1cnc2c1C(C(=O)NCCC#N)N(Cc1ccccc1)CC2 (configuration not stated)	-7.2
Cn1cccc1C(=O)N1C[C@H]2CN(Cc3cccs3)C[C@H]2C1	2.02
Cc1cccc(CN2C(=O)C[C@H]3[C@@H]2CCN3Cc2nccs2)n1	-2.92

From ChEMBL document CHEMBL4513216, “Probing the Open Global Health Chemical Diversity Library for Multistage-Active Starting Points for Next-Generation Antimalarials” (ACS Infect Dis, 2020)
